Measurements published in ChEMBL document CHEMBL1150215, “Strychnogucines A and B, two new antiplasmodial bisindole alkaloids from Strychnos icaja” (J Nat Prod, 2001).

How the values were obtained:
Plasmodium falciparum [1] = test: Antiplasmodial activity against chloroquine-resistant Plasmodium falciparum PFB Brazil by [3H]hypoxanthine uptake; type: functional, organism-based
Method in brief: (§1)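 Continuous asexual erythrocytic P. falciparum culture (Trager and Jensen). Samples tested as eight 4-fold dilutions, final 20 µg/mL down to 0.0012 µg/mL, in duplicate. Growth read by [3H]hypoxanthine incorporation (Desjardins method, Mirovsky modification). IC50 given as mean ± standard deviation. Differences were tested by Student's t-test at p ≤ 0.05.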

Plasmodium falciparum [2] = test: Antiplasmodial activity against chloroquine-sensitive Plasmodium falciparum FCA 20 Ghana by [3H]hypoxanthine uptake; type: functional, organism-based
Method in brief: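 Asexual erythrocytic stages kept in continuous in vitro culture (Trager and Jensen method). Eight 4-fold dilutions per sample, final concentrations 20 μg/mL down to 0.0012 μg/mL, each tested in duplicate. Growth read as [³H]hypoxanthine incorporation (Desjardins method, Mirovsky modification). Results given as mean ± standard deviation; differences assessed by Student's t-test, p ≤ 0.05.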

[3] = Selectivity index, ratio of IC50 for human KB cells to IC50 for chloroquine-resistant Plasmodium falciparum W2 Indochina; type: toxicity, cell-based; details: KB cells versus Plasmodium falciparum W2 Indochina, read-out: Ratio IC50
Method in brief: (§2)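 SI is cytotoxicity IC50 divided by antiplasmodial IC50. Cytotoxicity was measured on cultured KB cancer cells or WI38 human fibroblasts in microplates by WST-1 tetrazolium colorimetric assay, with emetine and usambarensine as references.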

[4] = Selectivity index, ratio of IC50 for human WI38 cells to IC50 for chloroquine-sensitive Plasmodium falciparum FCA 20 Ghana; type: toxicity, cell-based, WI-38; details: WI38 cells versus Plasmodium falciparum FCA 20 Ghana, read-out: Ratio IC50; method in brief: as §2
[5] = Cytotoxicity against human WI38 cells by WST1 assay; type: cell-based; details: WI-38
Method in brief: (§3)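 Cells grown as in earlier work and exposed to samples in 96-well microplates. Viability read by colorimetric assay with the tetrazolium salt WST-1. Emetine and usambarensine base run as reference compounds. Results given as IC50 in μM.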

[6] = Selectivity index, ratio of IC50 for human WI38 cells to IC50 for chloroquine-resistant Plasmodium falciparum W2 Indochina; type: toxicity, cell-based, WI-38; details: WI38 cells versus Plasmodium falciparum W2 Indochina, read-out: Ratio IC50; method in brief: as §2
Plasmodium falciparum [7] = test: Antiplasmodial activity against chloroquine-sensitive Plasmodium falciparum F32-Tanzania by [3H]hypoxanthine uptake; type: functional, organism-based
Method in brief: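 Asexual erythrocytic stages kept in continuous in vitro culture (Trager and Jensen method). Eight 4-fold dilutions per sample, final concentrations 20 μg/mL down to 0.0012 μg/mL, each tested in duplicate. Growth read as [³H]hypoxanthine incorporation (Desjardins method, Mirovsky modification).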

KB = test: Cytotoxicity against human KB cells by WST1 assay; type: cell-based; method in brief: as §3
[8] = Selectivity index, ratio of IC50 for human KB cells to IC50 for chloroquine-sensitive Plasmodium falciparum FCA 20 Ghana; type: toxicity, cell-based; details: KB cells versus Plasmodium falciparum FCA 20 Ghana, read-out: Ratio IC50; method in brief: as §2
Plasmodium falciparum [9] = test: Antiplasmodial activity against chloroquine-resistant Plasmodium falciparum W2 Indochina by [3H]hypoxanthine uptake; type: functional, organism-based; method in brief: as §1

Row | Compound | IC50 (Plasmodium falciparum [1]) [µM] | IC90 (Plasmodium falciparum [1]) [µM] | IC90 (Plasmodium falciparum [2]) [µM] | selectivity ratio [3] | selectivity ratio [4] | IC50 [5] [µM] | selectivity ratio [6] | IC50 (Plasmodium falciparum [7]) [µM] | IC90 (Plasmodium falciparum [7]) [µM] | IC50 (KB) [µM] | selectivity ratio [8] | IC90 (Plasmodium falciparum [9]) [µM] | IC50 (Plasmodium falciparum [2]) [µM]
1 | C/C=C1/CN2[C@@H](C3=C[C@@H]4[C@@H]5N(C3=O)c3ccccc3[C@@]53CCN5C/C(=C/CO)[C@@H]4C[C@H]53)C[C@@]34c5ccccc5N5C(=O)CC=C([C@H]1C[C@H]23)[C@H]54 | 0.431 | 1.64 | 4.35 | 116 | 19.8 | 16.8 | 120 | 1.26 | 5.35 | 16.2 | 19.1 | 1.35 | –
2 | CCN(CC)CCCC(C)Nc1ccnc2cc(Cl)ccc12 (stereo unspecified) [CHLOROQUINE] | – | 1.54 | 0.119 | – | – | – | – | – | 0.063 | – | – | 1.75 | –
3 | CC[C@H]1CN2CCc3cc(OC)c(OC)cc3[C@@H]2C[C@@H]1C[C@H]1NCCc2cc(OC)c(OC)cc21 [EMETINE] | – | – | – | – | – | – | – | – | – | 0.056 | – | – | –
4 | C/C=C1/CN2[C@@H](C3=C[C@@H]4[C@@H]5N(C3=O)c3ccccc3[C@@]53CCN5C/C(=C/C)[C@@H]4C[C@H]53)C[C@@]34c5ccccc5N5C(=O)CC=C([C@H]1C[C@H]23)[C@H]54 [ISOSUNGUCINE] | – | – | 7.06 | 34 | 7 | 9.2 | 34.7 | – | – | 9 | 6.8 | 1.72 | –
5 | OC(c1cc(C(F)(F)F)nc2c(C(F)(F)F)cccc12)C1CCCCN1 (stereo unspecified) [MEFLOQUINE] | 0.002 | 0.006 | – | – | – | – | – | – | 0.354 | – | – | – | –
6 | C=C[C@H]1CN2CC[C@H]1C[C@H]2[C@H](O)c1ccnc2ccc(OC)cc12 [QUININE] | – | – | 1.91 | – | – | – | – | – | – | – | – | 1.72 | –
7 | C/C=C1/CN2[C@@H]([C@@H]3C(=O)N4c5ccccc5[C@@]56CCN7CC8=CCO[C@@H]3[C@@H]([C@H]45)[C@H]8C[C@H]76)C[C@@]34c5ccccc5N5C(=O)CC=C([C@H]1C[C@H]23)[C@H]54 [STRYCHNOGUCINE A] | 3.2 | 9.4 | 6.98 | – | – | – | – | 4.81 | 9.54 | – | – | – | 2.31
8 | O=C1C[C@@H]2OCC=C3CN4[C@@H](C5=C[C@@H]6[C@@H]7N(C5=O)c5ccccc5[C@@]75CCN7C/C(=C/CO)[C@@H]6C[C@H]75)C[C@]56c7ccccc7N1[C@H]5[C@@H]2[C@H]3C[C@H]46 [STRYCHNOGUCINE B] | 0.202 | 1.15 | 3.79 | > 176 | 25.1 | 15.5 | 182 | 0.51 | 3.23 | > 15 | > 24.3 | – | –
9 | C/C=C1/CN2CC[C@]34c5ccccc5N5C(=O)C([C@H]6C[C@]78c9ccccc9N9C(=O)C=C[C@@H]([C@H]97)[C@H]7C[C@@H]8N6C/C7=C/C)=C[C@H]([C@H]53)[C@H]1C[C@H]24 [SUNGUCINE] | – | – | 26.3 | 0.6 | 0.8 | 6 | 0.6 | – | – | 6.2 | 0.8 | 33.1 | –
10 | C/C=C1/CN2CCc3c([nH]c4ccccc34)[C@@H]2C[C@@H]1Cc1nccc2c1[nH]c1ccccc12 [USAMBARENSINE] | – | – | – | 36.6 | 3.1 | 4.62 | 7.8 | – | – | 9.7 | 14.8 | – | –
